ChEMBL document CHEMBL4257580, “Tanshinone-IIA-Based Analogues of Imidazole Alkaloid Act as Potent Inhibitors To Block Breast Cancer Invasion and Metastasis in Vivo” (J Med Chem, 2018)
Active and inactive are the calls of the source. No cut-off for these calls is given here.

Key:
MDA-MB-231 [1] = assay: Cell cycle arrest in human MDA-MB-231 cells assessed as accumulation at G1 phase at 5 uM after 24 hrs by propidium iodide staining based flow cytometry (reference value: 49.40%)
MDA-MB-231 [2] = assay: Cell cycle arrest in human MDA-MB-231 cells assessed as accumulation at G1 phase at 15 uM after 72 hrs by propidium iodide staining based flow cytometry (reference value: 49.40%); format: functional
MDA-MB-231 [3] = assay: Antimigratory activity in human MDA-MB-231 cells at 3 uM up to 72 hrs by wound healing assay relative to control; format: functional
Outline: (§1)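 Scratch assay: 1×10^5 cells/well grown to more than 80% confluence and wounded with a pipette tip. Cells then incubated with 0, 3 or 6 μM in serum-free DMEM for 72 h. The same field was imaged repeatedly over 3 days. Migration rate is wound filling, averaged over 10 fields; three independent experiments, mean ± SD.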

MDA-MB-231 [4] = assay: Induction of morphological changes in human MDA-MB-231 cells assessed as unevening of cell membrane surface with large and numerous particles at 5 to 20 uM after 72 hrs; format: functional, cell-based
MDA-MB-231 [5] = assay: Antitumor activity in human MDA-MB-231 cells xenografted in fil1:EGFP transgenic zebrafish sub-intestinal vessels assessed as reduction in tumor area at 5 uM measured every 24 hrs for 96 hrs by fluorescence microscopy; format: functional, cell-based
Outline: (§2)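 Tg(fli1:EGFP) embryos at 48 hpf injected with 10–50 nL of DiI-labelled cells (~10^7 cells/mL in serum-free DMEM) into the perivitelline space near the subintestinal vessels. Ten embryos per well kept in 2 mL aquaculture water with 0 or 5 μM for 96 h. Imaged every 24 h by fluorescence microscopy; tumour area and trunk/tail fluorescence quantified, n=10/group, three experiments.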

MDA-MB-231 [6] = assay: Cell cycle arrest in human MDA-MB-231 cells assessed as accumulation at G2 phase at 10 uM after 72 hrs by propidium iodide staining based flow cytometry (reference value: 8%); format: functional
MDA-MB-231 [7] = assay: Cell cycle arrest in human MDA-MB-231 cells assessed as accumulation at S phase at 10 uM after 72 hrs by propidium iodide staining based flow cytometry (reference value: 42.60%); format: functional
MDA-MB-231 [8] = assay: Induction of apoptosis in human MDA-MB-231 cells assessed as early apoptotic cells at 10 uM after 72 hrs by annexin-V/propidium iodide double staining based flow cytometry (reference value: 0.02%); format: functional
MDA-MB-231 [9] = assay: Induction of apoptosis in human MDA-MB-231 cells assessed as late apoptotic cells at 5 uM after 72 hrs by annexin-V/propidium iodide double staining based flow cytometry (reference value: 0.12%); format: functional
MDA-MB-231 [10] = assay: Antimigratory activity in human MDA-MB-231 cells up to 72 hrs by wound healing assay; format: functional, cell-based
Outline: as §1

A549 = assay: Antiproliferative activity against human A549 cells after 72 hrs by MTT assay; format: functional, cell-based; conditions: A549, 72 h
Outline: (§3)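 A549, HeLa, HepG2 and normal liver L02 cells kept in DMEM with 10% FBS at 37 °C under 5% CO2. Plated at 5×10^3 cells/well for 24 h, then treated with graded concentrations for 72 h. Viability measured by MTT reduction (5 h), formazan dissolved in DMSO and read at 570 nm. Three repeats.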

MDA-MB-231 [11] = assay: Cell cycle arrest in human MDA-MB-231 cells assessed as downregulation of cyclin A expression at 5 to 15 uM after 72 hrs by Western blot analysis; format: functional, cell-based
Outline: (§4)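 Cells treated with 0, 5, 10 or 15 μM for 72 h. Lysates quantified by BCA, equal protein resolved on 10% tricine SDS-PAGE and transferred to nitrocellulose. Membranes blocked in 5% milk/TBST, then primary antibodies 1:1000 overnight at 4 °C and HRP secondary 1:2000 for 1 h at room temperature. Three independent experiments.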

Danio rerio [12] = assay: Toxicity in […] 24 hpf fil1:EGFP transgenic zebrafish embryo assessed as inhibition of normal angiogenesis at 2 to 4 uM after 48 hrs by fluorescence microscopy; format: organism-based; conditions: in vivo
Outline: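 Non-xenografted Tg(fli1:EGFP) embryos dechorionated at 24 hpf and incubated with 0, 2 or 4 μM for 48 h, with PTK787 as positive control. Subintestinal vessel formation imaged at 72 hpf by fluorescence microscopy. n=10/group, three independent experiments.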

MDA-MB-231 [13] = assay: Induction of apoptosis in human MDA-MB-231 cells assessed as up-regulation cleaved caspase3 expression at 5 to 15 uM after 72 hrs by Western blot analysis; format: functional, cell-based
Outline: as §4

MDA-MB-231 [14] = assay: Induction of apoptosis in human MDA-MB-231 cells assessed as early apoptotic cells at 5 uM after 72 hrs by annexin-V/propidium iodide double staining based flow cytometry (reference value: 0.02%); format: functional
MDA-MB-231 [15] = assay: Antimetastasis activity in human MDA-MB-231 cells assessed reduction in FAK protein expression at 5 to 15 uM after 72 hrs by Western blot analysis; format: functional, cell-based
Outline: as §4

MDA-MB-231 [16] = assay: Antiangiogenesis activity in human MDA-MB-231 cells xenografted in fil1:EGFP transgenic zebrafish sub-intestinal vessels assessed as inhibition of cell migration at 5 uM measured every 24 hrs for 96 hrs by fluorescence microscopy; format: functional, cell-based
Outline: as §2

MDA-MB-231 [17] = assay: Cell cycle arrest in human MDA-MB-231 cells assessed as accumulation at G2 phase at 15 uM after 72 hrs by propidium iodide staining based flow cytometry (reference value: 8%); format: functional
MDA-MB-231 [18] = assay: Antimetastasis activity in human MDA-MB-231 cells assessed upregulation of GSKbeta protein expression at 5 to 15 uM after 72 hrs by Western blot analysis; format: functional, cell-based
Outline: as §4

MDA-MB-231 [19] = assay: Induction of DNA damage in human MDA-MB-231 cells assessed as increase in gammaH2AX focal positive cells up to 20 uM after 24 hrs by SYBR Green1-staining based fluorescence microscopy; format: functional, cell-based
MDA-MB-231 [20] = assay: Cell cycle arrest in human MDA-MB-231 cells assessed as up-regulation of p21 expression at 5 to 15 uM after 72 hrs by Western blot analysis; format: functional, cell-based
Outline: as §4

MDA-MB-231 [21] = assay: Induction of DNA damage in human MDA-MB-231 cells assessed as up-regulation of gammaH2AX expression at 2 to 15 uM by Western blot analysis; format: functional, cell-based
MDA-MB-231 [22] = assay: Induction of DNA damage in human MDA-MB-231 cells assessed as up-regulation of p53 expression at 2 to 15 uM by Western blot analysis; format: functional, cell-based
MDA-MB-231 [23] = assay: Antiangiogenesis activity in human MDA-MB-231 cells xenografted in fil1:EGFP transgenic zebrafish sub-intestinal vessels assessed as slowing of the sprout of angiogenesis at 5 uM measured every 24 hrs by fluorescence microscopy; format: functional, cell-based
Outline: as §2

MDA-MB-231 [24] = assay: Induction of DNA damage in human MDA-MB-231 cells assessed as down-regulation of AKT expression at 2 to 15 uM by Western blot analysis; format: functional, cell-based
HepG2 = assay: Antiproliferative activity against human HepG2 cells after 72 hrs by MTT assay; format: functional, cell-based; conditions: HepG2, 72 h
Outline: as §3

MDA-MB-231 [25] = assay: Antiangiogenesis activity in human MDA-MB-231 cells xenografted in fil1:EGFP transgenic zebrafish sub-intestinal vessels assessed as inhibition of cell invasion at 5 uM measured every 24 hrs for 96 hrs by fluorescence microscopy; format: functional, cell-based
Outline: as §2

Danio rerio [26] = organism: Danio rerio; assay: Ecotoxicity in fil1:EGFP transgenic zebrafish embryo up to 50 uM after 96 hrs by microscopic analysis; format: organism-based; conditions: in vivo

In the case of `Cc1coc2c3ccc4c(c3c3[nH]c(-c5ccc(O)cc5)nc3c12)CCCC4(C)C`, the Activity (MDA-MB-231 [1]) is reported as 42.38%, the Activity (MDA-MB-231 [2]) is reported as 35.37% and the Activity (MDA-MB-231 [3]) is reported as less than 50%. The Activity (MDA-MB-231 [4]) was “Active”, the Activity (MDA-MB-231 [5]) was “Active” and the Activity (MDA-MB-231 [6]) was 13.01%. It also gave an Activity (MDA-MB-231 [7]) of 51.5%, an Activity (MDA-MB-231 [8]) of 3.87% and an Activity (MDA-MB-231 [9]) of 0.43%. The Activity (MDA-MB-231 [10]) was “Dose-dependent effect”, the IC50 (A549) was 6.9 µM and the Activity (MDA-MB-231 [11]) was “Active”. For the same compound, the Activity (Danio rerio [12]) was “Non-Toxic”, the Activity (MDA-MB-231 [13]) was “Active” and the Activity (MDA-MB-231 [14]) was 2.22%. For the same compound, the Activity (MDA-MB-231 [15]) was “Active”, the Activity (MDA-MB-231 [16]) was “Active” and the Activity (MDA-MB-231 [17]) was 10.12%. The Activity (MDA-MB-231 [18]) was “Active”, the Activity (MDA-MB-231 [19]) was “Active” and the Activity (MDA-MB-231 [20]) was “Active”. For the same compound, the Activity (MDA-MB-231 [21]) was “Active”, the Activity (MDA-MB-231 [22]) was “Active” and the Activity (MDA-MB-231 [23]) was “Active”. The Activity (MDA-MB-231 [24]) was “Active”, the IC50 (HepG2) was 21.2 µM and the Activity (MDA-MB-231 [25]) was “Active”. The Activity (Danio rerio [26]) was “Non-Toxic”.
